The list is not random: actives were taken first. Their share in the collection is about 2.6%.
NadD inh – NadD (S. aureus) enzyme inhibition. AID 602399. purified NadD enzyme, colorimetric absorbance read-out. inhibition, % at 20 µM. hit rate 0.78% among 360,000; in the data active means inhibition above about 26%
ABHD5-PLIN5 inh – inhibitors of human ABHD5-perilipin-5 interaction; Q00G26+Q8WTS1; Split G. princeps luciferase complementation, luminescence, 4 h; inhibition, % at 4 µM; hit rate 0.78% among 360,000;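 active means inhibition above the mean inhibition across every tested compound plus 3 SD, cut at about 22% in these data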;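 further: 0% = DMSO only wells and the 100% control is not disclosed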
Target sequence (Q00G26 whole entry, looked up): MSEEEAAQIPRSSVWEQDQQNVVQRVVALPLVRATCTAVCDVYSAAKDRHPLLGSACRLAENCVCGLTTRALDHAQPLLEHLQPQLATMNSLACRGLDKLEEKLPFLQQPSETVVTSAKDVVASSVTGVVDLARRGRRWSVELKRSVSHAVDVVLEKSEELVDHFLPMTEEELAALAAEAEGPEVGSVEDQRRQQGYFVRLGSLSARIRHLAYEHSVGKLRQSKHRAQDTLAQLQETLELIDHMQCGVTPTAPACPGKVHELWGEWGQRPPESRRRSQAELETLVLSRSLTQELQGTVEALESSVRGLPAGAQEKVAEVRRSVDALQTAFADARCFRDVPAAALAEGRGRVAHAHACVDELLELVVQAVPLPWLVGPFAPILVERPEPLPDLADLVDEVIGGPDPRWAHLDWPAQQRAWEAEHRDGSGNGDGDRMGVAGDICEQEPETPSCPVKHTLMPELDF
Target sequence (Q8WTS1 whole entry, looked up): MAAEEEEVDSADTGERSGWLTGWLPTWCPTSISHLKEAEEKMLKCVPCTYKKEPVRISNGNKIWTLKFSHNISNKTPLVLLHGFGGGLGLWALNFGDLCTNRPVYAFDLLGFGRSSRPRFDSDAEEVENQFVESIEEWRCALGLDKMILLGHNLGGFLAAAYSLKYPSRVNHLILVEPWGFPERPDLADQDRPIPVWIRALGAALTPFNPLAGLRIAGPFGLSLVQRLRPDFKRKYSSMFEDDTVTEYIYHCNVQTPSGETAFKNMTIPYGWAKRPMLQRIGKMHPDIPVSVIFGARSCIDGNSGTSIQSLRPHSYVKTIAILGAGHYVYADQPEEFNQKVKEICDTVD
rCAG RNA binder – binds r(CAG) RNA repeats; r(CAG) RNA repeat, TO-PRO-1 dye displacement fluorescence; inhibition, % at 3 µM; hit rate 1.3% among 370,000;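 active means inhibition above the plate cutoff, the mean of all test compounds on that plate plus 3 SD, cut at about 35% in these data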;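 further: 0% = DMSO alone and 100% = 100 µM mitoxantrone as full dye displacement; higher means more dye released from RNA so lower well fluorescence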
core dimer inh – HCV core protein dimerization inhibition; TR-FRET GST/Flag-core106 dimerization, 1536-well; inhibition, % at 5 µM; hit rate 0.33% among 300,000; AID 1899;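 active means inhibition above the mean of all tested compounds plus 3 SD, set per screening campaign, cut at about 45% in these data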
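Assay system: Tagged HCV core106 pair (GST and Flag) | Buffer or medium: KF-containing HEPES buffer, pH 7.45, DTT, CHAPS, BSA | Also added: Eu donor and XL665 acceptor anti-tag antibodies | Dosing: One concentration, 5 µM, in 0.5% DMSO | Timing: 4 h at 22.5 °C | Technique: TR-FRET 671 and 617 nm emission | Repeats: Singlicate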
rCAG binder conf – r(CAG) RNA repeat binding, confirmation. hit rate 70% among 4,300. TO-PRO-1 dye displacement fluorescence. inhibition, % at 3 µM. AID 652065. shares compounds with rCAG RNA binder;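 active means inhibition above a per-plate cutoff, the mean inhibition of sample wells plus 3 SD, cut at about 35% in these data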;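 further: loss of TO-PRO-1 fluorescence as compound displaces dye from 1x1 AA loop RNA; 0% = DMSO only wells and 100% = 100 µM mitoxantrone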
DNA CAG counter – disrupts DNA CAG TO-PRO-1 complex, flagging rCAG hits; inhibition, % at 3 µM; d(CAG) DNA oligo TO-PRO-1 dye displacement, fluorescence; AID 652068; shares compounds with rCAG RNA binder; hit rate 94% among 4,300;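 active means inhibition above its plate's cutoff, the mean test-well inhibition plus 3 SD, cut at about 4.8% in these data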;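 further: 0% = DNA dye mix with DMSO and 100% = 100 µM mitoxantrone; hits displace the dye from DNA and so lower well fluorescence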
DNA CAG DR – disrupts DNA CAG TO-PRO-1 complex in dose response | shares compounds with rCAG RNA binder | DNA CAG/GTC duplex TO-PRO-1 dye displacement fluorescence | IC50, µM | hit rate 20% among 250 | AID 686960; in the data active means IC50 below about 10 µM
Numbers without * were called inactive; · = no result shown.

SMILES | NadD inh | ABHD5-PLIN5 inh | rCAG RNA binder | core dimer inh | rCAG binder conf | DNA CAG counter | others
C#CCN(C[C@H]1[C@H](OC(=O)NC2CC2)[C@H](OC(=O)NC2CC2)C[C@H]2C(=O)N(c3ccccc3)C(=O)[C@@H]12)S(=O)(=O)c1ccc(C)cc1 | -6 | 3 | 9 | · | · | ·
Cc1nn(-c2cccc(Cl)c2)c2c1C(c1cccnc1)C(C#N)=C(N)O2 (configuration not stated) | 0 | -26 | 20 | 1 | · | ·
O=C(Nc1ccc(F)cc1)Nc1nnc(COc2ccccc2F)s1 | -1 | -6 | 63* | -10 | 38* | 27*
Cc1cccc(NC(=O)CCS(=O)(=O)c2ccc3nc(C)sc3c2)c1 | -3 | 3 | 1 | · | · | ·
Cc1c(N/N=C(\C#N)C(=O)c2ccc(Cl)cc2)c(=O)n(-c2ccccc2)n1C | 17 | 3 | 37* | 1 | 32 | 10*
CCCN(C(=O)COC(=O)CCC(=O)c1ccccc1)c1c(N)n(Cc2ccccc2)c(=O)[nH]c1=O | -7 | -2 | 4 | · | · | ·
Nc1ccn([C@@H]2O[C@H](C(=O)N3CCN(Cc4ccccn4)CC3)[C@@H](O)[C@H]2O)c(=O)n1 | -1 | 9 | 2 | · | · | ·
CCCN1C(=O)c2ccccc2NC1c1cc(OC)c(OC)c(OC)c1 (configuration not stated) | -3 | -5 | -3 | 0 | · | ·
Cc1ccc(CN2CCCCC(NC(=O)c3cccc(C(F)(F)F)c3)C2=O)cc1 (configuration not stated) | · | · | 0 | · | · | ·
Cc1ccc(-n2c(SCC(=O)Nc3ccc(S(=O)(=O)Nc4cc(C)nc(C)n4)cc3)nnc2-c2cccs2)cc1 | · | · | 43* | · | 42* | 11*
Cc1ccc2c(c1)c1c3n2CCN(C(=O)CN2CCN(C)CC2)C3CCC1 (configuration not stated) | -8 | 11 | 1 | -12 | · | ·
Cn1c(SCC2CCC2)nnc1-c1ccco1 | · | · | -1 | · | · | ·
COc1ccc(CN(C)S(=O)(=O)c2nnc(NC(=O)c3ccccc3Br)s2)cc1 | -1 | 2 | 73* | 24 | 52* | 18*
O=[N+]([O-])c1cc(Br)cc(C=Nc2ccc3c(c2)OCO3)c1O | 18 | -8 | 58* | 19 | 41* | 17*
CCCCc1ccc(NC(=O)CSCc2cc(=O)[nH][nH]2)cc1 | 4 | 6 | 42* | 1 | 15 | 4.5*
CC(=O)c1ccc([C@H](O)[C@H](C)C(=O)N(C)c2ccccc2)cc1 | · | · | 0 | · | · | ·
Cc1cccc(-n2ccc(=O)c(C(=O)Nc3ccc(S(=O)(=O)Nc4onc(C)c4C)cc3)n2)c1 | 5 | -2 | 39* | -4 | 43* | 12*
Cc1ccc2c(=O)cc(C(=O)Nc3ccc(S(=O)(=O)Nc4onc(C)c4C)cc3)oc2c1 | 0 | 0 | 61* | 1 | 37* | 11*
Cc1ccc(NC(=O)CN2C(=O)CCSc3ccccc32)c(C)c1 | · | · | 1 | · | · | ·
O=c1cc(-c2ccccc2)oc2c1ccc1ccccc12 | · | · | 12 | · | · | ·
CCCN(CCC)S(=O)(=O)c1ccc(NS(=O)(=O)c2ccc(F)cc2)cc1 | -8 | 4 | 46* | -1 | 35* | 8.4*
CCOc1cccc(NC(=O)CSc2sc3c(O)cc(=O)[nH]c3c2C#N)c1 | 3 | -4 | 39* | -3 | 23 | 9.4*
NC(=O)CSC1=N/C(=C\c2ccco2)C(=O)N1c1ccc(OC(F)F)cc1 | -5 | 21 | 2 | 12 | · | ·
COc1cccc(-c2cc(C(C)=O)c3n(c2=O)CCC3)c1OC | · | · | 1 | · | · | ·
COc1ccc2nc(Nc3nc4cc5c(cc4s3)OCO5)sc2c1 | 25 | 9 | 44* | -9 | 32 | 20*
SMILES | NadD inh | ABHD5-PLIN5 inh | rCAG RNA binder | core dimer inh | rCAG binder conf | DNA CAG counter | others
COC(=O)C1=C(C)N(Cc2ccccc2C(F)(F)F)C(=NCc2cc(OC)c(OC)c(OC)c2)NC1c1ccccc1C(F)(F)F (configuration not stated) | · | · | 2 | · | · | ·
Cn1c(-c2ccccc2)cc(=NNS(C)(=O)=O)c2cc(S(=O)(=O)O)ccc21 | -7 | -2 | 2 | · | · | ·
CC(=O)OCC(=O)N1N=C(c2ccc3ccccc3c2)CC1c1ccccc1 (configuration not stated) | -3 | 1 | 0 | 16 | · | ·
CCCS(=O)(=O)c1c(S(=O)(=O)CCC)c2c(N)cccn2c1C(=O)c1ccc(Br)cc1 | 26 | 8 | 52* | 26 | 21 | 11*
COCCCN1CCC2(CCC(c3ccccc3)CC2)C1=O (configuration not stated) | · | · | -1 | · | · | ·
CCOc1cc(/C=N/N=C2/NC(=O)C(CC(=O)O)S2)ccc1OCc1ccccc1Cl (configuration not stated) | 18 | -5 | 64* | 19 | 46* | 13*
O=C(NC1CCN(Cc2ccccc2)CC1)c1cccc(S(=O)(=O)Nc2cc(C(F)(F)F)ccc2Cl)c1 | 6 | 9 | 64* | 9 | 55* | 17*
COc1ccccc1Cc1c(-c2ccccc2)nc2ccc(C)cn12 | · | · | 4 | · | · | ·
Cc1cccc(OCC(=O)Nc2cccc(C(=O)Nc3ccccc3C(=O)O)c2)c1 | 0 | 3 | 71* | 6 | 66* | 29*
O=C(N/N=C/c1ccccn1)c1cc(-c2cccc3ccccc23)n[nH]1 | 9 | 1 | 3 | 5 | · | ·
CC(C)C[C@H]1COc2cc(Br)ccc2S(=O)(=O)N1Cc1cn(Cc2ccc(Br)cc2)nn1 | · | · | 2 | · | · | ·
CC1(C(=O)NS(=O)(=O)c2ccc(Cl)cc2)CCN1C(=O)C1(c2ccc(Cl)cc2)CC1 (configuration not stated) | -5 | -14 | 46* | · | 39* | 8.7*
Cc1nc(CCNC(=O)CC2C(=O)NCCN2Cc2ccoc2)nc2c1CCCC2 (configuration not stated) | -2 | 22 | -1 | 9 | · | ·
COc1cccc(-c2nc3ccccc3c(=O)o2)c1 | -6 | -3 | 4 | 3 | · | ·
Cc1cccc(NC(=O)COC(=O)CN2C(=O)c3ccccc3C2=O)c1 | -7 | 2 | -1 | · | · | ·
O=C(NNC(=S)Nc1ccc(Br)cc1)c1ccc(N2CCOCC2)c([N+](=O)[O-])c1 | 8 | -8 | 73* | -6 | 67* | 28*
O=C(CSc1ncnc2scc(-c3ccccc3)c12)Nc1ccc(C(=O)O)cc1 | 4 | -1 | 35* | 8 | 35* | 10*
Cc1ccc2[nH]c(C(=O)N/N=C/c3ccccc3C(=O)O)c(-c3ccccc3)c2c1 | 6 | 1 | 55* | 1 | 36* | 9.0*
CCCCOC(=O)Nc1ccc(S(=O)(=O)Nc2nc(C)cc(C)n2)cc1 | 9 | 7 | 3 | -2 | · | ·
Cc1cccc(OCCCN2CCC(C(O)(c3ccccc3)c3ccccc3)CC2)c1 | · | · | 0 | · | · | ·
CN(C)S(=O)(=O)c1ccc(S(=O)(=O)Nc2ccc3c(c2)oc2ccccc23)cc1 | 7 | 12 | 49* | 3 | 57* | 19*
CC(C)(C)n1nc(C2CC2)cc1NC(=O)Nc1ccccc1 | · | · | 1 | · | · | ·
O=C1NC(=S)S/C1=C\c1cc2ccccc2nc1N1CCCCC1 | 19 | 1 | 37* | 16 | 87* | 61*

Assay outcomes (PubChem)
